Source: PubChem
OX1R antag-1: antagonists of human orexin 1 receptor (OX1R); AID 485270, 2010; Orexin/Hypocretin receptor type 1 (Homo sapiens), O43613; inhibition, % at 6.6 µM; OX1R-expressing cells, FRET antagonist read-out; 330,000 compounds, 1.8% hits; in the data active = inhibition mostly above about 38%, no sharp cut-off; inactive = mostly below about 40%;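 note: 0% = agonist challenge alone and 100% = reference antagonist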
OXTR potentiator: human OXTR potentiators, primary screen, fluorescence, CHO-OTR cells, Fluo-8 calcium. Oxytocin receptor (Homo sapiens), P30559. 320,000 compounds, 0.061% hits. Fluo-8 calcium fluorescence, potentiator mode; 0% = oxytocin EC15, 100% = EC100. activation, % at 3 µM. AID 2445, 2010;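 active = activation above that plate's cutoff, the mean activation of tested compounds plus 3 SD, cut at about 6.6% in these data, passing the limit was not always enough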;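 note: 100% uses oxytocin at 75 nM as the full agonist control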
Target sequence (P30559 whole entry, looked up): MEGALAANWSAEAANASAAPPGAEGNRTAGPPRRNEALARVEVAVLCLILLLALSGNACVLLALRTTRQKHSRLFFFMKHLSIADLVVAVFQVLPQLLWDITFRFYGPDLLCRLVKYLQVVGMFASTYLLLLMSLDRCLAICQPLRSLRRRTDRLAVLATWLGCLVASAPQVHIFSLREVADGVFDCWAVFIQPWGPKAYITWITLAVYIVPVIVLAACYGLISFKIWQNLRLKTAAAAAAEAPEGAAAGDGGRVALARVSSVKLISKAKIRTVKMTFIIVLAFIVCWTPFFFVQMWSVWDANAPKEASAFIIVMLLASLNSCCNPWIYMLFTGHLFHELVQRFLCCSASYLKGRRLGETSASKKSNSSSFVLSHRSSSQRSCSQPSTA
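Replication – single well per compound, singlicate · Assay system – CHO cell line stably expressing human OTR · Timing – 6 min pre-incubation, 100 s read · Measure – normalized max/min fluorescence ratio, % activation · Doses – 3.0 µM, one dose · Detection – Fluo-8 calcium dye fluorescence · Probe or stimulus – oxytocin near EC15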
OX1R antag-2: OX1R (HCRTR1) antagonists, primary screen, fluorescence, CHO/OX1R cells, Fluo-8 calcium, orexin A | 330,000 compounds, 0.43% hits | inhibition, % at 5 µM | Orexin/Hypocretin receptor type 1 (Homo sapiens), O43613 | Fluo-8 calcium fluorescence | AID 434989, 2010;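 active = inhibition above its plate's threshold, mean inhibition of all tested compounds on the plate plus 3 SD, cut at about 37% in these data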;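 note: 0% = orexin A challenge wells and 100% = SB-334867-A antagonist wells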
OXTR agonist: human OXTR agonists, primary screen, fluorescence, CHO-OTR cells, Fluo-8 calcium; Oxytocin receptor (Homo sapiens), P30559; 320,000 compounds, 0.32% hits; activation, % at 3 µM; Fluo-8 calcium fluorescence; normalized: DMSO 0%, oxytocin 100%; AID 2435, 2010;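 active = activation above the mean of all tested compounds plus 3 SD, cutoff set per screening run, cut at about 20% in these data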;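 note: peak over basal fluorescence ratio from a 100 s FLIPR kinetic read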
V1aR counter: agonists of human V1a receptor, primary screen, counter-screen for OXTR agonist project, fluorescence, CHO-V1R cells; Fluo-8 calcium fluorescence, agonist mode; 0% DMSO, 100% 3 nM vasopressin; activation, % at 3 µM; 320,000 compounds, 0.25% hits; AID 2797, 2010;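 active = activation above the mean activation of all tested compounds plus 3 SD, per screening run, cut at about 20% in these data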;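 note: signal is peak over basal fluorescence ratio across a 100 second FLIPR read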
CHO parental Ca: ATP-evoked calcium signal inhibitors, parental CHO, primary screen, counter-screen for OX1R antagonist project, cell-based, fluorescence, Fluo-8 calcium dye; inhibition, % at 5.6 µM; 330,000 compounds, 0.63% hits; parental CHO-K1, ATP-induced calcium, Fluo-8 fluorescence;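 active = inhibition above that plate's mean sample inhibition plus 3 SD, cut at about 26% in these data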;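 note: 0% = ATP-challenged DMSO wells and 100% = DMSO wells without ATP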
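Material: parental CHO cells / Compound: single nominal dose of 5.6 µM per compound / Signal: Fluo-8 fluorescence / Replicates: singlicate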
OXTR agonist cf: human OXTR agonists, confirmation, fluorescence, CHO-OTR cells, triplicate; shares compounds with OXTR agonist; Fluo-8 calcium fluorescence, agonist; activation, % at 3 µM; 390 compounds, 20% hits; AID 434963, 2010;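 active = mean activation above about 20% derived from the earlier single-dose screen, limit read from the data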;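 note: peak over minimum fluorescence ratio per well during a 100 second FLIPR read; 0% = DMSO alone and 100% = oxytocin high control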
V1R ag counter 3x: V1a receptor agonists, calcium signal, counter-screen for OXTR agonist project, triplicate, fluorescence, CHO-V1R cells; 390 compounds, 10% hits; Fluo-8 calcium fluorescence; shares compounds with OXTR agonist; AID 434991, 2010; activation, % at 3 µM;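 active = mean activation over triplicate exceeds the hit threshold set in the earlier primary screen, cut at about 20% in these data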;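 note: peak over basal fluorescence ratio within a 100 second read; 0% = DMSO alone and 100% = 3 nM vasopressin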
* hit, by the source's call; nt = not tested or not shown. Sampled rows, rich in hits. Any-hit rate of the full collection: about 2.6%.

SMILES	OX1R antag-1	OXTR potentiator	OX1R antag-2	OXTR agonist	V1aR counter	CHO parental Ca	OXTR agonist cf	V1R ag counter 3x
O=[N+]([O-])c1cccc(/C=N/Nc2nc(NCc3ccccc3)nc(N3CCOCC3)n2)c1O	38.5	-31.3	3.3	24.1*	17.0	-6.1	18.7	16.5
O=C(NC12CC3CC(CC(C3)C1)C2)c1ccccc1O	44.0	-21.4	-6.1	23.8*	2.0	-13.1	-0.7	2.0
CC(C(=O)Nc1ccc2c(c1)OCO2)c1ccc([N+](=O)[O-])cc1 (stereo not given)	8.8	-16.9	-13.8	20.3*	19.4	5.9	21.9*	18.4
CN(C)C(CNC(=O)c1ccc2c(=O)n(-c3ccccc3F)c(=S)[nH]c2c1)Cc1ccccc1 (stereo not given)	1.4	-1.5	-25.1	0.1	-0.1	-11.2	nt	nt
CC(Oc1ccc(Cl)cc1)C(=O)NNC(=S)NC(=O)c1ccco1 (stereo not given)	-2.8	-12.8	6.1	26.3*	10.8	-0.7	38.2*	42.1*
CN(C)Cc1c(C(=O)N/N=C/c2cccc(OCc3ccccc3)c2)nnn1-c1nonc1N	9.9	-8.5	-12.0	7.0	8.5	-8.6	nt	nt
CCN(CC)C(=O)c1cc2cc([N+](=O)[O-])ccc2s1	50.2	-4.2	-15.6	-0.2	0.6	-3.1	nt	nt
Cc1nn(C)cc1C(C(=O)NC1CCCCC1)N(C(=O)Cc1cccs1)c1ccc(C(C)C)cc1 (stereo not given)	19.5	-18.8	-54.4	21.8*	0.9	-30.1	5.3	3.4
CC(C)c1c(C(=O)N/N=C/c2ccc3c(c2)OCO3)nnn1-c1nonc1N	5.4	-3.2	-17.5	-0.1	0.5	-10.4	nt	nt
COc1cc(/C=C2\CCCc3c2nc2ccccc2c3C(=O)O)cc(Br)c1O	21.7	-7.2	-13.2	0.8	-0.5	4.4	nt	nt
COc1ccc(-c2csc(Nc3ccc(S(N)(=O)=O)cc3)n2)cc1	10.4	-7.5	4.6	3.3	2.0	11.0	nt	nt
O=C(O)COc1ccccc1/C=C1\SC(=S)N(c2cccnc2)C1=O	54.3	-1.6	-11.5	1.1	0.7	-13.7	nt	nt
CNC(=O)c1[nH]cnc1C(=O)Nc1cccc(OC)c1	26.9	-18.4	-7.3	31.7*	0.5	-12.6	-0.8	0.0
CO/N=C/CC(=O)c1ccc([N+](=O)[O-])c(CS(=O)(=O)c2ccc(Cl)cc2)c1	-4.9	-7.4	-5.5	-1.0	-0.8	-4.9	nt	nt
N#Cc1ccsc1NC(=O)c1ccc(Cl)c([N+](=O)[O-])c1	88.3*	-8.9	25.2	22.3*	15.3	45.8*	17.6	12.0
O=[N+]([O-])c1ccc(NC(=S)NCc2ccc(F)cc2)cc1	26.6	-26.8	-21.6	22.3*	14.1	73.5*	11.9	9.9
CCc1ccc(OC(C)C(=O)Nc2ccc(S(=O)(=O)Nc3nccs3)cc2)cc1 (stereo not given)	13.1	-14.1	8.8	19.8*	10.0	11.8	5.5	7.8
CC1CCCCN1C(=O)c1c([N+](=O)[O-])cnn1C (stereo not given)	22.0	-10.9	3.8	-0.6	-0.3	-3.2	nt	nt
Cc1ccc(O)c(Nc2ncnc3ccc([N+](=O)[O-])cc23)c1	27.6	1.9	-27.1	-1.4	-0.2	-17.7	nt	nt
CCNC(=S)N1CCN(c2ccc([N+](=O)[O-])cc2)CC1	47.0	-14.2	-20.3	5.6	4.6	-4.6	nt	nt
CC1=NN(c2ccc(Cl)cc2)C(=O)C1C(c1ccccc1O)c1c(C)[nH]n(-c2ccc(Cl)cc2)c1=O (stereo not given)	45.3	-9.2	1.3	19.7*	13.2	4.9	-0.5	1.0
CN(C(=O)C1CCCN1S(=O)(=O)c1ccc(Cl)cc1)c1ccccc1 (stereo not given)	9.5	-6.2	-7.2	-0.1	-0.4	-10.9	nt	nt
COc1cc(/C=C2\Oc3cc(O)ccc3C2=O)ccc1O	60.5*	-10.6	33.0	22.0*	11.7	22.4	12.9	21.4*
Cc1cc(C)nc(/N=C(\N)Nc2ccc(S(N)(=O)=O)cc2)n1	2.4	-12.5	4.5	0.4	0.2	-8.6	nt	nt
CCOC(=O)c1c(C)n(-c2ccc(C)cc2)c2ccc(OCC(O)CNCC3CCCO3)cc12 (stereo not given)	-2.1	-11.4	-13.9	20.2*	10.2	-10.3	9.0	2.7
SMILES	OX1R antag-1	OXTR potentiator	OX1R antag-2	OXTR agonist	V1aR counter	CHO parental Ca	OXTR agonist cf	V1R ag counter 3x
CC1CCCCC1NC(=O)C(C)N1C(=O)c2ccccc2C1=O (stereo not given)	-1.1	-0.6	-13.0	1.9	0.4	7.2	nt	nt
CCOC(=O)c1cccc(NC(=O)CCS(=O)(=O)c2cccc3nsnc23)c1	69.1	-13.9	-34.3	-1.9	-0.8	-25.0	nt	nt
COC(C(=O)Nc1ccc(S(=O)(=O)Nc2ccc(F)cc2)cc1)c1ccccc1 (stereo not given)	3.5	-10.4	12.3	19.7*	16.5	8.2	23.1*	14.1
CCOC(=O)C1CCCN(C(=O)c2cc(=O)c3ccccc3o2)C1 (stereo not given)	3.2	-3.1	-0.1	1.5	-0.3	-4.0	nt	nt
CC(Sc1ccc(Cl)cc1)C(=O)Nc1ccc(S(=O)(=O)N2CCOCC2)cc1 (stereo not given)	13.8	-22.8	6.3	28.8*	13.1	8.3	20.6*	9.5
COc1ccc(C(C)NC(=S)NCc2ccc(F)cc2)cc1OC (stereo not given)	11.8	-0.9	-13.1	2.9	4.9	-9.4	nt	nt
COc1cc(CNCC(O)c2ccccc2)ccc1OCc1ccc(Cl)nc1 (stereo not given)	5.3	-11.8	-15.1	20.2*	8.9	-21.6	9.8	2.8
CC1CN(C(=O)/C(C#N)=C2\N=C(NC(=O)c3ccc(F)cc3)c3ccccc32)CC(C)O1 (stereo not given)	13.7	2.1	-18.1	-1.3	-0.1	-7.8	nt	nt
CCCCOc1ccc(CSCCN)cc1Cl	7.1	-12.6	-6.1	21.3*	12.6	4.0	7.0	1.7
C=CCOC(=O)C1=C[C@@H](c2ccc(C(F)(F)F)cc2)[C@H](CCCO)[C@@H](OCC)O1	40.9	-8.9	-45.9	20.1*	-1.5	-16.0	-0.9	-0.1
CCOc1cccc2c1OC(c1cc(OC)c(OC)c(OC)c1)N1N=C(c3ccc(C)o3)CC21 (stereo not given)	28.7	-5.0	13.1	1.1	1.7	4.5	nt	nt
